From ChEMBL document CHEMBL1126775, “A pharmacological, crystallographic, and quantum chemical study of new inotropic agents” (J Med Chem, 1993)
Several values for one entry are separate records, joined by “and”; a condition that tells them apart may be missing. Equal entries are not always repeated.

Experiments:
Cavia porcellus [1] = species on record: Cavia porcellus; assay: Effect on contractile force of spontaneously beating atria from reserpine treated guinea pigs at the concentration of 10 e-3 M (negative ionotropic effect); format: functional
Cavia porcellus [2] = species on record: Cavia porcellus; assay: Effect on contractile force of spontaneously beating atria from reserpine treated guinea pigs at the concentration of 10 e-5 M; format: functional
Cavia porcellus [3] = species on record: Cavia porcellus; assay: Effect on contractile force of spontaneously beating atria from reserpine treated guinea pigs at the concentration of 2 x 10 e-3 M (negative ionotropic effect); format: functional
Cavia porcellus [4] = species on record: Cavia porcellus; assay: Effect on contractile force of spontaneously beating atria from reserpine treated guinea pigs at the concentration of 5x 10 e-4 M (negative ionotropic effect); format: functional
Cavia porcellus [5] = species on record: Cavia porcellus; assay: Effect on contractile force of spontaneously beating atria from reserpine treated guinea pigs at the concentration of 5x 10 e-5 M (negative ionotropic effect); format: functional
Cavia porcellus [6] = species on record: Cavia porcellus; assay: Effect on frequency rate of spontaneously beating atria from reserpine treated guinea pigs at the concentration of 10 e-3 M (negative chronotropic ionotropic effect); format: functional
Cavia porcellus [7] = species on record: Cavia porcellus; assay: Effect on frequency rate of spontaneously beating atria from reserpine treated guinea pigs at the concentration of 10 e-4 M (negative chronotropic ionotropic effect); format: functional
Cavia porcellus [8] = species on record: Cavia porcellus; assay: Effect on frequency rate of spontaneously beating atria from reserpine treated guinea pigs at the concentration of 2 x 10 e-3 M (negative chronotropic ionotropic effect); format: functional
Cavia porcellus [9] = species on record: Cavia porcellus; assay: Effect on frequency rate of spontaneously beating atria from reserpine treated guinea pigs at the concentration of 5 x 10 e-4 M (negative chronotropic ionotropic effect); format: functional
Cavia porcellus [10] = species on record: Cavia porcellus; assay: Effect on contractile force of spontaneously beating atria from reserpine treated guinea pigs at the concentration of 10 e-4 M (negative ionotropic effect); format: functional
Cavia porcellus [11] = species on record: Cavia porcellus; assay: Effect on frequency rate of spontaneously beating atria from reserpine treated guinea pigs at the concentration of 5 x 10 e-5 M (negative chronotropic ionotropic effect)
Cavia porcellus [12] = species on record: Cavia porcellus; assay: Effect on contractile force of spontaneously beating atria from reserpine treated guinea pigs at the concentration of 10 e-3 M; format: functional
Cavia porcellus [13] = species on record: Cavia porcellus; assay: Effect on contractile force of spontaneously beating atria from reserpine treated guinea pigs at the concentration of 2 x 10 e-3 M; format: functional
Cavia porcellus [14] = species on record: Cavia porcellus; assay: Effect on frequency rate of spontaneously beating atria from reserpine treated guinea pigs at the concentration of 10 e-3 M; format: functional
Cavia porcellus [15] = species on record: Cavia porcellus; assay: Effect on frequency rate of spontaneously beating atria from reserpine treated guinea pigs at the concentration of 10 e-4 M; format: functional
Cavia porcellus [16] = species on record: Cavia porcellus; assay: Effect on frequency rate of spontaneously beating atria from reserpine treated guinea pigs at the concentration of 10 e-5 M; format: functional
Cavia porcellus [17] = species on record: Cavia porcellus; assay: Effect on frequency rate of spontaneously beating atria from reserpine treated guinea pigs at the concentration of 2 x 10 e-3 M; format: functional
Cavia porcellus [18] = species on record: Cavia porcellus; assay: Effect on frequency rate of spontaneously beating atria from reserpine treated guinea pigs at the concentration of 5 x 10 e-4 M; format: functional
[19] = Logarithm of the sum of contributions of each atom to the total lipophilicity of the molecule; format: physicochemical; conditions: octanol/water
Cavia porcellus [20] = species on record: Cavia porcellus; assay: Inotropic effect in electrically driven left atrium from reserpine-treated guinea pig at the concentration of 10 e-4 M; format: functional, Cardiac atrium
Outline: (§1)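 Atria from reserpine-pretreated guinea pigs (2 mg/kg ip, 48 and 24 h), tyramine-unresponsive only. Left atrium loaded 0.5 g, paced at 1.5 Hz with 3-ms square pulses at 10–20% above threshold. Equilibrated 90 min. Agents added cumulatively, 5 min per concentration. Isometric developed tension expressed as % increase over control.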

Cavia porcellus [21] = species on record: Cavia porcellus; assay: Inotropic effect in electrically driven left atrium from reserpine-treated guinea pig at the concentration of 10 e-5 M; format: functional, Cardiac atrium; outline: as §1
Cavia porcellus [22] = species on record: Cavia porcellus; assay: Inotropic effect in electrically driven left atrium from reserpine-treated guinea pig at the concentration of 2 x 10 e-3 M; format: functional, Cardiac atrium; outline: as §1
Cavia porcellus [23] = species on record: Cavia porcellus; assay: Inotropic effect in electrically driven left atrium from reserpine-treated guinea pig at the concentration of 5 x 10 e-4 M; format: functional, Cardiac atrium; outline: as §1
Cavia porcellus [24] = species on record: Cavia porcellus; assay: Inotropic effect in electrically driven left atrium from reserpine-treated guinea pig at the concentration of 5 x 10 e-5 M; format: functional, Cardiac atrium; outline: as §1
Cavia porcellus [25] = species on record: Cavia porcellus; assay: Inotropic effect in electrically driven left atrium from reserpine-treated guinea pig at the concentration of 10 e-3 M; format: functional, Cardiac atrium; outline: as §1
Cavia porcellus [26] = species on record: Cavia porcellus; assay: Effect on contractile force of spontaneously beating atria from reserpine treated guinea pigs at the concentration of 10 e-4 M; format: functional
Cavia porcellus [27] = species on record: Cavia porcellus; assay: Effect on contractile force of spontaneously beating atria from reserpine treated guinea pigs at the concentration of 5x 10 e-4 M; format: functional
Cavia porcellus [28] = species on record: Cavia porcellus; assay: Effect on contractile force of spontaneously beating atria from reserpine treated guinea pigs at the concentration of 5x 10 e-5 M; format: functional

| SMILES | Increase (Cavia porcellus [1]) | Increase (Cavia porcellus [2]) | Increase (Cavia porcellus [4]) | Increase (Cavia porcellus [5]) | Increase (Cavia porcellus [6]) | Increase (Cavia porcellus [7]) | Increase (Cavia porcellus [8]) | Increase (Cavia porcellus [9]) | Increase (Cavia porcellus [10]) | Increase (Cavia porcellus [12]) | Increase (Cavia porcellus [13]) | Increase (Cavia porcellus [14]) | Increase (Cavia porcellus [15]) | Increase (Cavia porcellus [16]) | Increase (Cavia porcellus [17]) | Increase (Cavia porcellus [18]) | Increase (Cavia porcellus [28]) | also measured |
| --- | --- | --- | --- | --- | --- | --- | --- | --- | --- | --- | --- | --- | --- | --- | --- | --- | --- | --- |
| O=C(O)c1cc(C(=O)c2ccccc2)c(-c2ccccc2)nc1O | -90.39% | 2.45% | -61.56% | -1.52% | -25.3% | -5.31% | -35.93% | -14.43% | -10.02% |  |  |  |  |  |  |  |  | Increase (Cavia porcellus [3]): -100%; Increase (Cavia porcellus [11]): -2.23% and -3.38% |
| CC1(C)CC(=O)c2ccc(O)nc2C1 |  | 0% | -5.5% | -3.45% |  |  |  |  | -3.46% | 2.45% | 4.71% | 1.06% | 1.05% | 0% and 1.27% | 2.65% | 1.09% |  |  |
| Nc1cc(-c2ccncc2)c[nH]c1=O [INAMRINONE] |  | 7.08% |  |  |  |  |  |  |  | 28.81% | 25.3% | 30.69% | 15.68% | 4.62% and 8.85% | 26.3% | 24.11% | 11.52% | logP [19]: 2.66; Increase (Cavia porcellus [20]): 17.52%; Increase (Cavia porcellus [21]): 4.5%; Increase (Cavia porcellus [22]): 34.6%; Increase (Cavia porcellus [23]): 22.3%; Increase (Cavia porcellus [24]): 6.49%; Increase (Cavia porcellus [25]): 27%; Increase (Cavia porcellus [26]): 17.92%; Increase (Cavia porcellus [27]): 23.92% |
| O=C(O)c1cc2c(nc1O)CC(c1ccccc1)CC2=O (stereo unspecified) | -23.77% | 1.53% | -7.59% |  | -13.88% | -1.21% | -27.07% | -4.58% | -1.21% |  | -27.77% |  |  | 0.58% and 1.22% |  |  | 2.21% |  |
